# The whole screen tested about 2,300 compounds, of which about 120 (5.2%) were called active. Only a sample is shown. Unmarked numbers belong to inactive results.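 Rule for the calls: active = mean activation above the mean of DMSO-only wells plus 3 SD (cut at about 0.5% in these data); inactive = the rest.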
# Target: Mu-type opioid receptor (Homo sapiens) (UniProt P35372)
# Assay: OPRM1 agonists via beta-arrestin recruitment, confirmation, counter-screen for mouse HTR2A agonist project, cell-based, luminescence, single concentration (AID 624380)
# Conditions: U2OS OPRM1 beta-arrestin PathHunter, at 9.3 µM, hits give high values, DMSO 0%, DAMGO 9.3 µM 100%
# How it was run: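 system = U2OS cells, OPRM1–beta-arrestin fragment complementation | also added = DAMGO reference agonist, 9.3 µM | schedule = 3 h compound treatment, 37 °C, 1 h room-temperature reagent step | measured by = chemiluminescence from reconstituted beta-galactosidase after detection reagent addition | read-out = percent activation scaled between DMSO-only and DAMGO-treated well medians | repeats = three replicate wells per compound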
# Mu-type opioid receptor (Homo sapiens), sequence (P35372 whole entry, looked up): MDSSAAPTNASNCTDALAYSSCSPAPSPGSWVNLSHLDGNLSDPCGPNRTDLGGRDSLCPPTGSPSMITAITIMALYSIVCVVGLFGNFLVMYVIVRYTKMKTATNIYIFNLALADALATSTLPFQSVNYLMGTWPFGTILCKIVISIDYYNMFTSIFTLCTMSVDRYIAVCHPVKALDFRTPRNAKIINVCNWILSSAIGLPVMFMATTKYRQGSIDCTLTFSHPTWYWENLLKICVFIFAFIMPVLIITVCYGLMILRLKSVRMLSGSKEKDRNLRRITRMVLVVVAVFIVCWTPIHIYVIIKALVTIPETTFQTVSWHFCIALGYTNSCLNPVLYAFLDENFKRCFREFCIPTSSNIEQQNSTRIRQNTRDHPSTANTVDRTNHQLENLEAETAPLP
row,SMILES,activation
1,O=C(O)c1ccc(S(=O)(=O)N2CCC(Cc3ccccc3)CC2)cc1,-0.67%
2,O=S(=O)(c1ccc(OCC(O)CN2CCN(c3ccccc3Cl)CC2)cc1)N1CCOCC1 (stereo not given),-0.67%
3,Cc1ccc(C(=O)N/C(=C/c2cccs2)C(=O)N2CCCCC2)cc1,-0.51%
4,COC(=O)Cn1nc(-c2ccccc2)c2cc(Cl)ccc21,-0.43%
5,CCOC(=O)[C@]12CCCC=C1N(Cc1ccc3c(c1)OCO3)C(=O)[C@H](CC(=O)NCc1cccs1)C2,-0.19%
6,Cc1oc2cc(Br)c(O)c(Br)c2c1C(=O)c1ccccc1,-0.51%
7,COC(=O)[C@]12CCCCC=C1N(CCC1=CCCCC1)C(=O)[C@H](CC(=O)NCC1CCCCC1)C2,-0.46%
8,C/C(=N\NC(=O)COc1c(C)cccc1C)c1cccs1,-0.05%
9,CN(C)[C@@H]1C(=O)C(C(N)=O)=C(O)[C@@]2(O)C(=O)C3=C(O)c4c(O)ccc(Cl)c4[C@@H](O)[C@H]3C[C@@H]12,-0.63%
10,O=C1CCc2cc(S(=O)(=O)N3CCC(C(=O)NCc4ccccc4Cl)CC3)ccc2N1,-0.62%
11,O=C(OCC(=O)N1CCOCC1)c1ccc2ccccc2c1,-0.5%
12,COc1cccc(NC(=O)CSc2nnc(-c3cccnc3)o2)c1,-0.3%
13,O=C(COC(=O)c1cc(S(=O)(=O)N2CCOCC2)ccc1F)NC1CC1,-0.39%
14,COc1ccc(/C=N/Nc2ccccc2C(=O)O)cc1,0.45%
15,COc1ccc2c(Cl)c(-c3nnco3)sc2c1,-0.41%
16,C=C1C(=O)OC2C1CCC(C)=CCCC1(C)OC21 (stereo not given),-0.63%
17,Nc1c(N(Cc2ccco2)C(=O)c2cccc(F)c2)c(=O)[nH]c(=O)n1Cc1ccccc1,-0.45%
18,CC(C)c1cc(C(=O)O)on1,-0.13%
19,CC(Nc1ccccc1)c1cccnc1 (stereo not given),-0.58%
20,CSc1ncnc2c1ncn2CCCNCc1cccs1,-0.51%
21,Cc1c(C(=O)NCC2CC2)sc(=O)n1Cc1cccc(F)c1,-0.53%
22,Cc1cc([N+](=O)[O-])ccc1NC1CCCC1,0.02%
23,COc1ccccc1Nc1nnc(SC(C)C(=O)NC2CC2)s1 (stereo not given),-0.47%
24,O=C1CC(c2cccc(Cl)c2)CC(O)=C1C=Nc1ccccc1 (stereo not given),-0.61%

row,SMILES,activation
1,O=C(Cc1ccsc1)N1CCN(S(=O)(=O)c2cc(C(F)(F)F)cc(C(F)(F)F)c2)CC1,-0.45%
2,COc1ccc(C(C)=O)cc1COC(=O)Cn1cnc2ccccc2c1=O,0.31%
3,Cc1ccc(NC(=O)CSc2nnc(COc3ccccc3C)o2)cc1,-0.2%
4,COc1ccc(NS(=O)(=O)c2cc(C(=O)Nc3ccccc3C(=O)O)ccc2C)cc1,-0.47%
5,COc1ccc(C2c3[nH]c4ccccc4c3C[C@H]3C(=O)N(CC(C)C)CC(=O)N23)c(OC)c1 (stereo not given in full),-0.31%
6,CC(C)Oc1ccccc1C(=O)NC(CO)C(=O)O (stereo not given),-0.52%
7,COC(=O)CC(=O)N1CCN(c2ccc(Cl)c(Cl)c2)CC1,-0.63%
8,O=C(NCCCN1CCN(c2ccccc2F)CC1)C1CCC(=O)N1C1CCCCC1 (stereo not given),-0.51%
9,CNCC(O)c1ccc(O)c(O)c1 (stereo not given),-0.22%
10,CC(=O)c1ccc(OCC(=O)N(C)C2CCS(=O)(=O)C2)cc1 (stereo not given),-0.71%
11,CS(=O)(=O)c1ccc2nc(NC(=O)C3CCCCC3)sc2c1,-0.72%
12,COc1ccc(-c2nc3cc([N+](=O)[O-])ccc3o2)cc1OC,0.11%
13,O=C(O)C1C2C=CC(O2)C1C(=O)NCCc1cccc(Cl)c1 (stereo not given),-0.74%
14,O=C(NCc1ccco1)c1cccn2c(=O)c3c4c(sc3nc12)CCCC4,-0.39%
15,COCCN(Cc1cc2cc3c(cc2nc1Cl)OCO3)C(=O)c1cccc(C)c1,-0.33%
16,Cn1c2c(c(=O)n(C)c1=O)C(c1ccc(O)cc1)Nc1ccccc1O2 (stereo not given),-0.51%
17,C=CCn1c(=NC(=O)c2cccs2)sc2cc(NC(C)=O)ccc21,0.46%
18,N/C(=N\S(=O)(=O)c1cc(C(F)(F)F)cc(C(F)(F)F)c1)c1cccs1,0.39%
19,Fc1ccc2[nH]c3c(N4CCSCC4)ncnc3c2c1,1.59% (active)
20,C[C@@H]1ON(C)[C@H]2C[C@H]3c4cc(N5CCN(C)CC5)ccc4CCN3C(=O)[C@@H]12,-0.06%
21,Cc1ccc(S(=O)(=O)N2CCN(c3ncnc4ccccc34)CC2)cc1,0.43%
22,N#Cc1c(NC(=O)CCCl)sc2c1CCCCC2,-0.23%
23,C/C(=N\NC(=S)NC1CCCCC1)c1ccc(C)o1,-0.73%
24,CCOCCCNC(=O)Cc1cc(=O)[nH]c(=O)[nH]1,-0.49%

row,SMILES,activation
1,COc1ccccc1CN1CCN(Cc2cc(OC)c(OC)cc2OC)CC1,-0.5%
2,CCCC(=O)N=c1sc2cccc(F)c2n1C,-0.39%
3,Nc1cc(C(=O)N2CCN(c3ccccc3Cl)CC2)ccc1N1CC2CC(C1)c1cccc(=O)n1C2 (stereo not given),-0.61%
4,Cc1cccc(CN2CCN(C3CN(Cc4cn(Cc5cc(C)cc(C)c5)nn4)S(=O)(=O)C3)CC2)c1 (stereo not given),-0.64%
5,CCCCNc1c(-c2cccc(Sc3ccc(OC)cc3)c2)nc2ccccn12,-0.06%
6,CC1(Cc2cccc(C#N)c2)C(=O)Nc2ccc(-c3cccc(C(F)(F)F)c3)cc21 (stereo not given),-0.07%
7,COC(=O)[C@@]1(Cc2ccc(F)cc2)[C@H]2c3cc(C(=O)N(C)C)n(CCc4c[nH]c5ccc(OC)cc45)c3C[C@H]2CN1C(=O)c1ccccc1,-0.5%
8,O=C(Nc1cc(=O)[nH]c2ncnn12)c1ccccc1Cl,-0.64%
9,O=C(Nc1cccc2cccnc12)c1ccc2sc([C@H]3C[C@H](O)[C@@H](CO)O3)nc2c1,0.15%
10,CCn1c(SCC(=O)N2CCCC2=O)nc2ccccc21,-0.43%
11,Cc1cccnc1C(NC(=O)C1CCN(Cc2ccc(Cl)c(Cl)c2)CC1)c1ccc(Cl)cc1 (stereo not given),-0.69%
12,COc1ccc2[nH]cc(CCN3C(=O)c4ccc(C(=O)O)cc4C3=O)c2c1,-0.57%
13,COc1ccc(CNC(=O)c2ccc(NS(=O)(=O)c3ccc4[nH]c(=O)[nH]c4c3)cc2)cc1OC,-0.74%
14,O=C(Nc1ccc2c(c1)[C@@H]1C[C@@H](CC(=O)N3CCCCC3)O[C@@H](CO)[C@@H]1O2)NC1CCCCC1,-0.54%
15,O=C(c1ccncc1)N1CCN(c2ccc3ccccc3n2)CC1,0.53% (active)
16,Cc1cc(C(=O)OCC(=O)N2c3ccccc3NC(=O)C2(C)C)c(C)n1-c1ccccc1,-0.15%
17,NNc1cccc(C=Cc2ccccc2)cc1=O,0.48%
18,N#CCSc1nn(-c2ccc(F)cc2)c(=S)s1,-0.5%
19,CCOC(=O)c1cc(-c2ccccc2C)n(Cc2cc(C)no2)n1,-0.46%
20,CC(=O)N1c2ccc(S(=O)(=O)N3CCC(C(=O)NC4CCCCC4C)CC3)cc2CC1C (stereo not given),-0.74%
21,CCCCC(CC)CNC(=O)CCCCn1c(=O)[nH]c2ccsc2c1=O (stereo not given),-0.47%
22,Cc1[nH]c2ccccc2c1CCN(Cc1cccs1)C(=S)NC(C)(C)C,-0.25%
23,Cc1ccc(NC(=O)CCOc2ccccc2)cc1S(=O)(=O)Nc1ccccc1Cl,-0.34%
24,CCOC(=O)/C=c1\s/c(=C\c2ccccc2OC)c(=O)n1CC(=O)N1CCOCC1,-0.62%

row,SMILES,activation
1,Cc1ccc(CN2CCN(c3ncccn3)CC2)c(C)c1,-0.26%
2,FC(F)(F)COc1nc(N2CCCCC2)nc(N2CCNCC2)n1,-0.49%
3,COC(=O)c1cc(N2CCNCC2)nc2ccccc12,-0.87%
4,COC(=O)c1ccc(CSc2nnc(NC(C)C)s2)cc1,-0.75%
5,COc1ccc(N2CC(C(=O)NCCN3C(=O)S/C(=C\c4cccnc4)C3=O)CC2=O)c(OC)c1 (stereo not given),-0.55%
6,CO/N=C/CC(=O)c1ccc(OC)cc1,-0.34%
7,OCC1(Cc2ccccc2)CCN(Cc2cc3ccccc3o2)CC1,0.94% (active)
8,CCCCn1c(N)c(N(CC(C)C)C(=O)CSc2ccc([N+](=O)[O-])cc2)c(=O)[nH]c1=O,-0.28%
9,COc1cccc(OC)c1OCCN1CCN(C(=O)c2ccco2)CC1,-0.41%
10,Cc1ccccc1CSCC(=O)NC(=O)NC(C)(C)C,-0.45%
11,Cc1cccc(CN2CCN(C3CN(Cc4ccccc4)S(=O)(=O)C3)CC2)c1 (stereo not given),-0.55%
12,O=C(CNCc1cccs1)Nc1cc(S(=O)(=O)N2CCCC2)ccc1Cl,-0.34%
13,CSc1nsc(SCC(=O)Nc2cc(C(=O)O)ccc2C)n1,-0.51%
14,CCn1cc(C(=O)OCC(=O)Nc2cccc(C)c2)c(=O)c2ccc(C)nc21,-0.4%
15,CCCN(CCc1ccccc1)C1CCc2c(O)cccc2C1 (stereo not given),0.3%
16,O=C(c1ccco1)N1CCN(CCOc2ccccc2)CC1,-0.48%
17,COc1ccc(/C(=N\O)c2nccc3cc(OC)c(OC)cc23)cc1OC,-0.42%
18,Oc1ccc(CN2CCN(c3ncccn3)CC2)cc1,-0.36%
19,Cc1ccc2nc(-c3ccncc3)cc(C(=O)Nc3ccncc3)c2c1,3.9% (active)
20,Cc1ccc2c(c1)NCC(C(=O)NC1CCC(C)CC1)O2 (stereo not given),-0.52%
21,CCOc1ccc(/C(O)=C2\C(=O)C(=O)N(c3ccc(OC)cc3)C2c2ccccc2[N+](=O)[O-])cc1 (stereo not given),-0.58%
22,Cc1cc(C)n(S(=O)(=O)c2cccc([N+](=O)[O-])c2)n1,-0.31%
23,O=C(Cc1ccccc1)n1nc(-c2ccccc2)nc1NCc1ccco1,0.54% (active)

# — PubChem BioAssay AID624380 (The Scripps Research Institute Molecular Screening Center, 2012)
